Data reported in ChEMBL document CHEMBL4814013, “Scaffold repurposing of fendiline: Identification of potent KRAS plasma membrane localization inhibitors” (Eur J Med Chem, 2021).
Calls of active or inactive are those of the source. The calls are words filed in the database; no cut-off is given here.

Experiments:
[1] = tested on: MDCK; test: Reduction in expression of human GFP-tagged ASM transfected in dog MDCK cells at 5 uM incubated for 48 hrs by western blot analysis; type: functional, cell-based; conditions: Canis lupus familiaris
Summary of the method: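 SMPD1-GFP-expressing MDCK cells treated 48 h with 5 µM compound, washed in cold PBS and lysed in Tris pH 7.5 buffer with NaF, EGTA, DTT, vanadate, 1% NP40 and protease inhibitors. 20 µg of protein resolved by SDS-PAGE and immunoblotted. Signals detected by enhanced chemiluminescence and quantified by densitometry.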

[2] = tested on: MEF; test: Cytotoxicity against mouse MEF cells expressing BRAF V600E mutant and wild type KRAS assessed as reduction in cell growth incubated for 72 hrs by CyQuant proliferation assay; type: functional, cell-based
Summary of the method: (§1)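 Cells seeded in 96-well plates; after 24 h fresh growth medium with 0.1% DMSO vehicle or drug added (highest dose 30 µM for cancer lines), grown 72 h at 37 °C, 5% CO2. Live cell number measured by CyQUANT fluorescence. IC50 from three independent experiments. MEFs were isogenic lines carrying oncogenic BRAF or KRAS.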

[3] = tested on: MEF; test: Antiproliferative activity against mouse MEF cells expressing KRAS G12V mutant assessed as reduction in cell growth incubated for 72 hrs by CyQuant proliferation assay; type: functional, cell-based; summary of the method: as §1
[4] = tested on: MEF; test: Antiproliferative activity against mouse MEF cells expressing KRAS G12D mutant assessed as reduction in cell growth incubated for 72 hrs by CyQuant proliferation assay; type: functional, cell-based; summary of the method: as §1
[5] = tested on: BXPC-3; test: Antiproliferative activity against human BXPC-3 cells expressing wild type KRAS assessed as reduction in cell growth incubated for 72 hrs by CyQuant proliferation assay; type: functional, cell-based; conditions: BXPC-3, 72 h; summary of the method: as §1
[6] = tested on: MIA PaCa-2; test: Antiproliferative activity against human MIA PaCa-2 cells expressing KRAS mutant assessed as reduction in cell growth incubated for 72 hrs by CyQuant proliferation assay; type: functional, cell-based; conditions: MIA PaCa-2, 72 h; summary of the method: as §1
[7] = Antiproliferative activity against human MOH cells expressing KRAS mutant assessed as reduction in cell growth incubated for 72 hrs by CyQuant proliferation assay; type: functional, cell-based; summary of the method: as §1
[8] = Antiproliferative activity against human MPANC96 cells expressing KRAS mutant assessed as reduction in cell growth incubated for 72 hrs by CyQuant proliferation assay; type: functional, cell-based; conditions: MPANC96, 72 h; summary of the method: as §1
[9] = tested on: Ishikawa; test: Antiproliferative activity against human Ishikawa cells expressing wild type KRAS assessed as reduction in cell growth incubated for 72 hrs by CyQuant proliferation assay; type: functional, cell-based; summary of the method: as §1
[10] = tested on: HEC-1-A; test: Antiproliferative activity against human HEC-1-A cells expressing mutant KRAS assessed as reduction in cell growth incubated for 72 hrs by CyQuant proliferation assay; type: functional, cell-based; summary of the method: as §1
[11] = tested on: HEC-1B cell line; test: Antiproliferative activity against human HEC-1B cells expressing mutant KRAS assessed as reduction in cell growth incubated for 72 hrs by CyQuant proliferation assay; type: functional, cell-based; summary of the method: as §1
[12] = tested on: Caco-2; test: Antiproliferative activity against human Caco-2 cells expressing wild type KRAS assessed as reduction in cell growth incubated for 72 hrs by CyQuant proliferation assay; type: functional, cell-based; conditions: Caco-2, 72 h; summary of the method: as §1
[13] = tested on: NCI-H1975; test: Antiproliferative activity against human NCI-H1975 cells expressing wild type KRAS assessed as reduction in cell growth incubated for 72 hrs by CyQuant proliferation assay; type: functional, cell-based; conditions: NCI-H1975, 72 h; summary of the method: as §1
[14] = tested on: NCI-H522; test: Antiproliferative activity against human NCI-H522 cells expressing wild type KRAS assessed as reduction in cell growth incubated for 72 hrs by CyQuant proliferation assay; type: functional, cell-based; conditions: NCI-H522, 72 h; summary of the method: as §1
[15] = tested on: NCI-H1299; test: Antiproliferative activity against human NCI-H1299 cells expressing wild type KRAS assessed as reduction in cell growth incubated for 72 hrs by CyQuant proliferation assay; type: functional, cell-based; conditions: NCI-H1299, 72 h; summary of the method: as §1
[16] = tested on: Caenorhabditis elegans; test: In vivo inhibition of KRAS signaling in Caenorhabditis elegans lin-1 L1 harboring let60 […] mutant assessed as reduction in multi-vulva phenotype measured after 4 to 5 days culturing in buffer containing Escherichia coli OP50 by DIC/Nomarski microscopic analysis; type: functional, organism-based; conditions: dose 0.1-30 µM, time 4-5 day
Summary of the method: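 let-60 (n1046) or lin-1 L1 larvae cultured in M9 buffer with E. coli OP50 plus DMSO vehicle or compound at 0.1, 0.3, 1, 3, 10 or 30 µM. After 4–5 days, adults were scored for multi-vulva by DIC/Nomarski microscopy.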

[17] = tested on: Mus musculus; test: In vivo inhibition of ASM in nu/nu mouse xenografted with human MIA PaCa-2 cells harboring KRAS mutation assessed as increase in SM accumulation in tumor at 12.5 mg/kg, ip administered once daily for 5 days with 2 days break by GFP-lysenin staining based confocal laser microscopy; type: functional, organism-based; conditions: time 5.0 day
Summary of the method: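 Sections of MiaPaCa-2 xenograft tumors from i.p.-treated nu/nu mice (12.5 mg/kg) stained with GFP-tagged lysenin to detect sphingomyelin.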

[18] = tested on: Mus musculus; test: In vivo inhibition of KRAS signaling in nu/nu mouse xenografted with human MIA PaCa-2 cells harboring KRAS mutation assessed as decrease in ERK phosphorylation in tumor at 1 to 5 mg/kg, ip administered once daily for 5 days with 2 days break by immunohistochemistry; type: functional, organism-based; conditions: dose 1-5 mg/kg, time 5.0 day
Summary of the method: (§2)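 Paraffin tumor sections of 4–5 µm were deparaffinized and given heat antigen retrieval in 10 mM sodium citrate. Endogenous peroxidase was quenched and sections blocked in 2.5% normal goat serum. Primary antibody (pERK or cleaved caspase 3) applied overnight at 4 °C, biotinylated secondary 1:250 for 45 min at rt, then ABC reagent 30 min and DAB development. Rabbit IgG served as control.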

[19] = tested on: MIA PaCa-2; test: Antitumor activity human MIA PaCa-2 cells harboring KRAS mutation xenografted in nu/nu mouse assessed as induction of apoptosis by measuring increase in cleaved caspase 3 level in tumor at 1 to 5 mg/kg, ip administered once daily for 5 days with 2 days break by immunohistochemistry; type: functional, organism-based; conditions: dose 1-5 mg/kg, time 5.0 day; summary of the method: as §2
[20] = tested on: Mus musculus; test: In vivo inhibition of Ca2+ channel in nu/nu mouse xenografted with human MIA PaCa-2 cells harboring KRAS mutation assessed as blood vessel dialation in tumor at 1 to 5 mg/kg, ip administered once daily for 5 days with 2 days break by immunostaining; type: functional, organism-based; conditions: dose 1-5 mg/kg, time 5.0 day
[21] = molecular target: T1, Sphingomyelin phosphodiesterase (Homo sapiens) (UniProt P17405); test: Inhibition of human GFP-tagged ASM expressed in dog MDCK cells using sphingomyelin as substrate at 5 uM incubated for 48 hrs by Amplex Red dye based fluorescence analysis; type: cell-based
T1 sequence (whole entry): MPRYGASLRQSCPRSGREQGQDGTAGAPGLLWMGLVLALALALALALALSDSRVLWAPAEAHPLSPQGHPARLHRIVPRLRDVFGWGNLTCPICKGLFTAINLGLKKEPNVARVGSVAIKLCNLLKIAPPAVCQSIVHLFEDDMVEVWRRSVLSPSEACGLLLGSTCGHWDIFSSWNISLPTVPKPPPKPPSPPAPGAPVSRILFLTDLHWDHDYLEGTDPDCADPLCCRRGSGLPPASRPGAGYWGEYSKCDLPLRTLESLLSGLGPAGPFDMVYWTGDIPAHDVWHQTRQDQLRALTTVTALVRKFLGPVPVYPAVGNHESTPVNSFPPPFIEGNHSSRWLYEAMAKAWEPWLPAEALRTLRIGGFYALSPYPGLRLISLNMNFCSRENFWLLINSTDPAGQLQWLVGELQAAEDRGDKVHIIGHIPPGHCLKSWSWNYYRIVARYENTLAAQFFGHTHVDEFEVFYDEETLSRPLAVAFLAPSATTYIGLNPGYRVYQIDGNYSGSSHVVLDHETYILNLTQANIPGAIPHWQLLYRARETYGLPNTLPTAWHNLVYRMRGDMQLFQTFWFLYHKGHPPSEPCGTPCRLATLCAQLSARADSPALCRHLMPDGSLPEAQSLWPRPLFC
Summary of the method: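 MDCK cells stably expressing human SMPD1-GFP treated 48 h at 5 µM. Whole-cell lysate, made without DTT, mixed with 50 mM sodium acetate pH 5.0 plus sphingomyelin and held 1 h at 37 °C. pH then raised to 7.4 with Amplex Red mix (100 µM Amplex Red, 2 U/mL HRP, 0.2 U/mL choline oxidase, 8 U/mL alkaline phosphatase, 100 mM Tris pH 8.0), 60 min at 37 °C. Fluorescence read at Ex 540/Em 590 nm. Controls: 0.1 U/mL SMase (positive), buffer alone (negative).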

[22] = tested on: MDCK; test: Inhibition of ASM in dog MDCK cells co-expressing recombinant full length mGFP-tagged KRAS G12V mutant and mCherry-CAAX assessed as reduction in plasma membrane localization of KRAS mutant at 10 uM incubated for 48 hrs followed by incubation with recombinant ASM in continued presence of compound for 60 mins by confocal microscopic analysis; type: cell membranes; conditions: Canis lupus familiaris, time 49.0 hrs
Summary of the method: (§3)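 MDCK cells stably co-expressing mGFP-KRAS G12V and mCherry-CAAX seeded on glass coverslips and grown 48 h with or without compound. Medium then replaced with fresh medium containing 2 units/mL recombinant ASM, drug continued, for 60 min. Cells mounted in mowiol and imaged by confocal microscopy. Mislocalization scored by Manders coefficient.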

[23] = Inhibition of ASM in dog MDCK cells co-expressing recombinant full length mGFP-tagged KRAS G12V mutant and mCherry-CAAX assessed as reduction in plasma membrane localization of KRAS mutant incubated for 48 hrs by confocal microscopic analysis; type: cell membranes, Canis lupus familiaris
Summary of the method: (§4)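 MDCK cells stably co-expressing mGFP-KRAS G12V or mGFP-LactC2 with mCherry-CAAX (HRAS 179–189 C181S/C184S) grown on coverslips in DMEM/10% FBS. Treated 48 h with 0.1% DMSO or graded drug, fixed in 4% paraformaldehyde, then quantitative confocal imaging. Mislocalization scored as the Manders fraction of mCherry-CAAX co-localizing with the GFP probe. IC50 and Emax from three independent experiments.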

[24] = tested on: MDCK; test: Inhibition of ASM in dog MDCK cells co-expressing recombinant full length mGFP-tagged KRAS G12V mutant and mCherry-CAAX assessed as reduction in plasma membrane localization of KRAS mutant incubated for 48 hrs by confocal microscopic analysis relative to control; type: cell membranes; conditions: Canis lupus familiaris; summary of the method: as §4
[25] = tested on: MDCK; test: Cytotoxicity against dog MDCK cells at 30 uM; type: functional, cell-based; conditions: Canis lupus familiaris
[26] = tested on: MDCK; test: Inhibition of ASM in dog MDCK cells co-expressing recombinant full length mGFP-tagged KRAS G12V mutant and mCherry-CAAX assessed as reduction in plasma membrane localization of KRAS mutant at 1 uM incubated for 48 hrs followed by incubation with recombinant ASM in continued presence of compound for 60 mins by confocal microscopic analysis; type: cell membranes; conditions: Canis lupus familiaris, time 49.0 hrs; summary of the method: as §3
[27] = tested on: SK-CO-1; test: Antiproliferative activity against human SK-CO-1 cells expressing mutant KRAS assessed as reduction in cell growth incubated for 72 hrs by CyQuant proliferation assay; type: functional, cell-based; conditions: SK-CO-1, 72 h; summary of the method: as §1
[28] = tested on: KLE; test: Antiproliferative activity against human KLE cells expressing wild type KRAS assessed as reduction in cell growth upto 30 uM incubated for 72 hrs by CyQuant proliferation assay; type: functional, cell-based; conditions: dose microM <=30, time 72.0 hrs; summary of the method: as §1
[29] = tested on: ESS-1; test: Antiproliferative activity against human ESS-1 cells expressing wild type KRAS assessed as reduction in cell growth upto 30 uM incubated for 72 hrs by CyQuant proliferation assay; type: functional, cell-based; conditions: dose microM <=30, time 72.0 hrs; summary of the method: as §1
[30] = tested on: MDCK; test: Inhibition of ASM in dog MDCK cells co-expressing recombinant full length GFP-tagged LactC2 and mCherry-CAAX assessed as reduction in plasma membrane localization of LactC2 incubated for 48 hrs by confocal microscopic analysis; type: cell membranes; conditions: Canis lupus familiaris; summary of the method: as §4

Structure (SMILES) | inhibition [1] | IC50 [2] [µM] | IC50 [3] [µM] | IC50 [4] [µM] | IC50 [5] [µM] | IC50 [6] [µM] | IC50 [7] [µM] | IC50 [8] [µM] | IC50 [9] [µM] | IC50 [11] [µM] | IC50 [12] [µM] | IC50 [13] [µM] | IC50 [14] [µM] | IC50 [15] [µM] | inhibition [16] | inhibition [21] | IC50 [23] [µM] | Emax [24] | Activity [25] | further results
CC(NCCC(c1ccccc1)c1ccccc1)c1ccccc1 (centres undefined) [FENDILINE] | inactive | 17.8 | 8.1 | 13.1 | 28.6 | 9.2 | 11.1 | 10.8 | > 30 | 9.8 | 14.5 | > 30 | 29.6 | 24.3 | Dose-Dependent Effect | Active |  |  |  | IC50 [10]: 9.48 µM; inhibition [17]: Active; inhibition [18]: inactive; Activity [19]: inactive; inhibition [20]: Active; inhibition [22]: inactive
COc1ccc([C@@H](C)N(CC=C(c2ccccc2)c2ccccc2)CCN2CCN(C)CC2)cc1 | Active | 7.5 | 2.7 | 3.7 | 5.7 | 3 | 3.7 | 4.2 | > 30 | 3.3 | 5.1 | > 30 | 28.2 | 8.2 | Dose-Dependent Effect | Active | 0.1 | 0.75 | Active | inhibition [26]: inactive; IC50 [27]: 3.3 µM; Activity [28]: inactive; Activity [29]: inactive; inhibition [30]: Active
C[C@H](c1ccccc1)N(CC=C(c1ccccc1)c1ccccc1)CCN1CCN(C)CC1 |  |  |  |  |  |  |  |  |  |  |  |  |  |  |  |  | 0.6 | 0.79 | Active | 
